Hits are enriched below; roughly 4.8% of the tested compounds scored in any of these assays.
CSC inhib – cancer stem cell inhibition; AID 2717; 1.1% of 300,000 active; cancer stem cell-like cells viability, luminescence; inhibition, % at 7.5 µM; in the data active means inhibition above about 75%; inconclusive means no clear call, values can overlap the other calls; tested in HMLE shEcad cells
Mdm2-MdmX inh – disrupts the human Mdm2-MdmX interaction. O15151+Q00987. SaOS-2 split-luciferase Mdm2/MdmX complementation, luminescence. inhibition, % at 8 µM. 3% of 330,000 active. AID 485346;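 active means inhibition of at least 50% at 8 µM in the primary screen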
UPR XBP1 act – adaptive UPR (XBP1) activation | CHO-XBP1 luciferase reporter, IRE1-XBP1 UPR activation, luminescence; percent of tunicamycin response, DMSO as zero | activation, % at 20 µM | 0.33% of 330,000 active;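 active means versus positive control, 20 µM dose yields 30% or more activation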
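Assay system: IRE1-XBP1 luciferase reporter CHO line. Input: 1000 cells/well. Buffer or medium: F12 with 10% serum. Doses: 20 µM, 1% DMSO. Times: overnight seeding at 37 °C, 6 h compound treatment at 37 °C. Technique: Steady-Glo luciferase glow luminescence, 10 min after reagent addition.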
Beta cell apopt – beta cell apoptosis inhibition; 0.8% of 300,000 active; INS-1E cytokine-induced death, ATP luminescence, 48 h; percent of positive-control rescue, neutral wells zero; AID 435005; protection from apoptosis, % (no concentration beside the values);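 active means Every replicate reaches about 75%, or at least half do and their mean reaches it too, limit read from the data; inconclusive means At least half of replicates reach the limit but their mean does not; inactive means Under half of replicates reach the limit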;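 further: higher means more ATP so stronger rescue from cytokine killing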
SKKanGAS inh – blocks kanamycin growth of S. pyogenes SKKanGAS strain | BacTiter-Glo, 6 h | inhibition, % at 7.5 µM | 1.3% of 300,000 active | AID 1662;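 active means mean replicate score, as percent of positive control median, at least 50; inconclusive means mean below 50 but one replicate at or above 50; inactive means mean and every replicate below 50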;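 further: strain carries kanamycin resistance gene driven by streptokinase promoter and grows in 40 µg/ml kanamycin; loss of luminescence reflects streptokinase promoter inhibition or plain growth inhibition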
UPR CHOP act – apoptotic UPR (CHOP) activation; activation, % at 10 µM; 0.34% of 330,000 active; AID 449763; CHO-CHOP luciferase reporter, luminescence; percent of tunicamycin response over DMSO baseline;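 active means at 10 µM dose, activation of 40% or more, normalized to positive control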
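System: CHO-CHOP luciferase reporter cell line | Buffer or medium: F12 medium containing 10% fetal bovine serum | Doses: One dose, 10 µM in 0.5% DMSO | Times: 6 h compound exposure at 37 °C after overnight seeding | Signal: Luciferase luminescence | Read-out: % activation vs tunicamycin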
Mdm2-MdmX conf – human Mdm2/MdmX binding inhibition, confirmed; AID 489028; luminescent assay; inhibition, % at 8 µM; 55% of 10,000 active; shares compounds with Mdm2-MdmX inh; in the data active means inhibition above about 40%
Full FLuc ctr – counter-screen for Mdm2/MdmX inhibitors: full-length luciferase | inhibition, % at 8 µM | SaOS-2 full-length luciferase counterscreen, luminescence | 77% of 6,200 active | shares compounds with Mdm2-MdmX inh;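 active means mean inhibition at 8 µM reaching about 37%, which flags the compound as non-specific, limit read from the data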;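 further: p53-null SaOS-2 cells with luciferase driven by a doxycycline-inducible promoter; compound on cells about two nights before reading with doxycycline added after day one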
A number is an active result; - = inactive; ? = inconclusive; . = no result given.

SMILES | CSC inhib | Mdm2-MdmX inh | UPR XBP1 act | Beta cell apopt | SKKanGAS inh | UPR CHOP act | Mdm2-MdmX conf | Full FLuc ctr
CNC(=O)c1nc(C)c(C2(C)CC(c3ccccc3)=NO2)s1 (stereo not drawn) | - | - | - | - | - | - | . | .
Cc1ccc(OC(=O)c2cccc(S(=O)(=O)N3CCN(C)CC3)c2)c(Br)c1 | - | - | - | - | - | - | . | .
C/C(=N\NC(=O)c1c[nH]c2ccccc12)c1ccccn1 | - | - | - | - | - | - | . | .
COc1ccc(-c2cc(-c3cccs3)c(C#N)c(SCC(=O)NCc3ccccc3)n2)cc1 | - | 61 | - | - | - | - | - | .
CNC(=O)COc1coc(CN2CCN(c3ccc(OC)cc3)CC2)cc1=O | - | - | - | . | - | - | . | .
COc1ccc(F)cc1C(=O)C1CCCN(Cc2c[nH]c3ccccc23)C1 (stereo not drawn) | - | 53 | - | - | - | - | - | .
Cc1cc(C(=O)COC(=O)c2ccccc2NCCO)c(C)n1CC1CCCO1 (stereo not drawn) | - | - | - | - | - | - | . | .
NS(=O)(=O)c1ccc(CCNS(=O)(=O)c2ccc(Cl)s2)cc1 | - | - | - | - | . | - | . | .
O=C1/C(=C/c2ccncc2)SC(=S)N1Nc1ccccc1 | - | - | - | - | - | - | . | .
CC(=O)N(C(C)=O)c1ncc2c([nH]c3ccccc32)c1C#N | - | 82 | - | - | - | - | 86 | -
CC(=O)c1sc(NC(=O)C=C(C)C)nc1C | . | - | - | - | - | - | . | .
CC(C)c1ccc(/C=N/NC(=O)c2cc(-c3cccc([N+](=O)[O-])c3)n[nH]2)cc1 | - | 51 | - | - | - | - | - | .
CN(C)C(CNC1CC(C)(C)NC(C)(C)C1)c1cccc(F)c1 (stereo not drawn) | - | - | - | . | - | - | . | .
C=CCn1c(O)c(N=NC(=S)Nc2cccc(OC)c2)c2ccccc21 | - | 58 | - | - | 87 | - | 40 | 48
O=C(c1cccc([N+](=O)[O-])c1)c1ccc2[nH]c(=O)[nH]c2c1 | - | - | - | - | - | - | . | .
Cc1nc(C)c(-c2ccc(SCC(=O)Nc3cccc(Cl)c3C)nn2)s1 | . | - | - | . | - | - | . | .
Cc1ccc(-c2cc(C(=O)NCCCN3CCOCC3)c3ccc(Cl)c(C)c3n2)cc1 | - | 50.5 | - | - | - | - | 41.7 | 75.0
COc1cc2[nH]c(=O)n(CCCCCC(=O)N3CC=C(c4ccccc4)CC3)c(=O)c2cc1OC | - | 59.1 | - | - | - | - | - | .
COc1ccc(/C=N/NC(=O)c2cc3cc(OC)c(OC)cc3[nH]2)cc1 | - | - | - | - | - | - | . | .
Cn1cccc1-c1cc(C(=O)N/N=C/c2cc(Br)ccc2O)[nH]n1 | . | 74 | - | - | 90 | - | 78 | -
CCOC(=O)CSC1=C(C#N)C(c2ccc(C)o2)CC(=O)N1 (stereo not drawn) | - | 65 | - | - | - | - | 52 | 73
CCN(CC)CCCCCC(=O)Nc1ccccc1C(=O)Nc1ccccc1 | - | - | - | - | - | - | . | .
COC(=O)c1cc(O)cc(OC)c1Oc1cc(C)cc(O)c1C(=O)O | - | 83.5 | - | 89.5 | . | - | 46.0 | -
CS(=O)(=O)c1ncc(Cl)c(C(=O)Nc2ccc3ccccc3c2)n1 | . | . | . | . | - | . | . | .
O=C(CCS(=O)(=O)c1ccccc1)Nc1nc(-c2ccccn2)cs1 | - | 70 | - | - | - | - | - | 48
SMILES | CSC inhib | Mdm2-MdmX inh | UPR XBP1 act | Beta cell apopt | SKKanGAS inh | UPR CHOP act | Mdm2-MdmX conf | Full FLuc ctr
C#CCOCCOCCOCCNc1nc(N2CCN(C(=O)CCCCCCCCCCNC(=O)[C@H]([C@@H](C)CC)n3cc(CCCCCN)nn3)CC2)nc(N2CCN(C(=O)CCCCCCCCCCNC(=O)[C@H](CO)n3cc(CCCCCN)nn3)CC2)n1 | - | 90 | - | - | . | - | - | .
O=C(Nc1ncc(S(=O)(=O)c2ccc([N+](=O)[O-])cc2)s1)c1ccc2ccccc2c1 | ? | 71 | - | - | - | - | - | .
COc1ccc([N+](=O)[O-])c(S(=O)(=O)c2ccc(Cl)cc2)n1 | - | 97 | - | 83 | - | - | 95 | 52
CCOC(=O)c1ccc(NC(=O)c2nc[nH]c2C(=O)N[C@H](C)c2ccccc2)cc1 | - | 60 | - | - | 78 | - | - | .
COCCn1c(C)cc(C2=NNC(=Nc3ccccc3F)SC2)c1C | - | 73 | - | - | - | - | 88 | -
COc1ccc([N+](=O)[O-])c(S(=O)(=O)c2ccccc2)n1 | - | 99 | - | 94 | - | - | 98 | 52
Cc1ccc(S(=O)(=O)N2CCN(C(=O)CC(C)n3nc(C)c(Cl)c3C)CC2)cc1C (stereo not drawn) | - | - | - | - | - | - | . | .
COc1ccc(-c2ccnc(-c3ccc(O)cc3)n2)cc1 | - | 52 | - | - | - | - | - | 84
COc1cc(/C=C(\C#N)C(N)=O)ccc1OS(=O)(=O)c1ccc(C)cc1 | - | - | - | - | - | - | . | .
COc1ccc(CNCCC(c2ccc(OC(C)C)cc2)c2ccccc2OC)cc1OC (stereo not drawn) | - | 55.8 | - | - | - | - | 40.4 | 66.1
Cn1c(=O)oc2cc(S(=O)(=O)N3CCC(C(=O)NCc4ccccc4Cl)CC3)ccc21 | - | 51 | - | - | - | - | - | .
Cc1cccc(-n2c(C)cc(/C=C3\C(=N)N4N=C(CC(C)C)SC4=NC3=O)c2C)c1 | - | - | - | - | - | - | . | .
COc1cccc(CN2CC(C(=O)NCCSc3nnnn3C)CCC2=O)c1 (stereo not drawn) | - | - | - | - | - | - | . | .
COc1ccc([N+](=O)[O-])cc1Nc1c2ccccc2nc2ccccc12 | 130.7 | 64.4 | - | - | - | - | 63.4 | 62.6
CCN1C(=O)[C@H]2[C@@H](c3ccc(-c4ccc(Cl)c(Cl)c4)cc3)N[C@@](Cc3ccccc3)(C(=O)OC)[C@H]2C1=O | - | 57 | - | - | - | - | - | .
COc1cccc(S(=O)(=O)NC2CCN(C#N)C2)c1 (stereo not drawn) | - | - | - | - | . | - | . | .
CCOC(=O)C1=C(COC(=O)/C=C/c2cccc(OC)c2)NC(=O)NC1C (stereo not drawn) | - | - | - | - | - | - | . | .
Cc1c(Cl)cnc(NC(=O)COC(=O)C2CC3CCCC(C2)C3=O)c1Cl (stereo not drawn) | - | - | - | - | . | - | . | .
COc1ccc(NS(=O)(=O)c2cc(NC(=O)c3cc(F)c(F)cc3Cl)ccc2N2CCOCC2)cc1 | - | 51.4 | - | - | . | - | - | .
COc1ccc(-c2cc(C(F)(F)F)n3nc(C(=O)N4CCN(C(=O)c5ccco5)CC4)cc3n2)cc1 | - | - | - | - | - | - | . | .
Cc1cc(C)c2nc(NNC(=O)c3ccc(S(=O)(=O)N4CCCCC4)cc3)sc2c1 | 102 | 72 | - | - | ? | - | 45 | 47
O=C(O)c1ccc(-c2nc(-c3ccccc3)cs2)cc1 | - | - | - | - | - | - | . | .
